Our source for the zone of inhibition, Activity and MIC values is ChEMBL document CHEMBL1137737, “Synthesis, antimicrobial and cytotoxic activities of 1,3,4-oxadiazoles, 1,3,4-thiadiazoles and 1,2,4-triazoles” (Eur J Med Chem, 2009).

Usually MIC stands for the lowest concentration found to suppress growth. Low values mean inhibition by little substance, high ones a need for much substance.

Assay [1] concerns Klebsiella pneumoniae. The assay is described as follows: Antibacterial activity against Klebsiella pneumoniae NCIM 2957 at 100 ug/disk after 24 hrs by agar disc-diffusion method. Conditions: NCIM 2957, 24 h, read-out: DIZ. In kind it is functional. A digest of the protocol:
(§1)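 Sterile 6 mm filter-paper discs are soaked in compound solution in DMSO and placed on nutrient agar plates already inoculated with each organism. Plates are incubated at 37 °C. The diameter of the growth-inhibition zone is read after 24 h for bacteria and after 48 h for fungi.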

Assay [2] deals with A549. The assay is described as follows: Cytotoxicity against human A549 cells at 250 uM by MTT assay. In kind it is functional, cell-based. In outline: (§2)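 A549 lung adenocarcinoma cells are grown in DMEM with 10% FBS and penicillin–streptomycin. Compounds come from a 10 mM DMSO stock, are diluted in medium, and are added 2–4 h after plating. Viability is (treated − background)/(untreated − background) × 100, with a DMSO vehicle control. The experiment was run in duplicate with triplicate readings.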
(Tetrazolium dyes change colour on reduction, which living cells bring about.)

Assay [3] deals with Aspergillus niger. The assay is described as follows: Antifungal activity against Aspergillus niger NCIM 596 at 200 ug/disk after 48 hrs by agar disc-diffusion method. In kind it is functional. The conditions noted are these: NCIM 596, 48 h, read-out: DIZ. In outline:
as §1
(In general: A growth-free zone around the sample is the usual read-out of agar diffusion tests.)

The test system of assay [4] is Fusarium solani. The assay is described as follows: Antifungal activity against Fusarium solani NCIM 1330 at 200 ug/disk after 48 hrs by agar disc-diffusion method. The format is functional. Conditions: NCIM 1330, 48 h, read-out: DIZ. In outline: as §1
The test system of assay [5] is Proteus vulgaris. Nature of the assay: Antibacterial activity against Proteus vulgaris NCIM 2027 at 100 ug/disk after 24 hrs by agar disc-diffusion method. The format is functional. Conditions: NCIM 2027, 24 h, read-out: DIZ. A digest of the protocol: as §1
The test system of assay [6] is A549. The assay is described as follows: Cytotoxicity against human A549 cells at 250 uM by MTT assay relative to control. In kind it is functional. In outline:
as §2

Assay [7] deals with A549. The assay is described as follows: Cytotoxicity against human A549 cells at 250 uM by MTT assay in presence of 0.2% fetal bovine serum. In kind it is functional. In outline:
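MTT viability assay on A549 cells as for the other cytotoxicity lines, but with 0.2% serum in the medium in place of 10% FBS. Compounds are diluted in medium from a 10 mM DMSO stock and exposure lasts 48 h.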

Assay [8] relates to Aspergillus niger. The assay is described as follows: Antifungal activity against Aspergillus niger NCIM 596 at 100 ug/disk after 48 hrs by agar disc-diffusion method. In kind it is functional. The conditions noted are these: NCIM 596, 48 h, read-out: DIZ. A digest of the protocol: as §1
Assay [9] deals with Fusarium solani. The assay is described as follows: Antifungal activity against Fusarium solani NCIM 1330 at 100 ug/disk after 48 hrs by agar disc-diffusion method. In kind it is functional. Conditions: NCIM 1330, 48 h, read-out: DIZ. In outline: as §1
For assay [10], the system named is Proteus vulgaris. The assay is described as follows: Antibacterial activity against Proteus vulgaris NCIM 2027 after 24 hrs by microdilution susceptibility method. In kind it is functional. The conditions noted are these: NCIM 2027, 24 h. In outline: (§3)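 This is a microdilution susceptibility test. Organism suspensions are inoculated into wells holding the dilution series, then incubated at 36 °C for 24 h (bacteria) or 48 h (fungi). MIC is the lowest concentration giving no turbidity, i.e. complete inhibition of visible growth.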

Assay [11] relates to Curvularia lunata. The assay is described as follows: Antifungal activity against Curvularia lunata NCIM 716 after 48 hrs by microdilution susceptibility method. In kind it is functional. Conditions: NCIM 716, 48 h. A digest of the protocol: as §3
Assay [12] deals with Bacillus subtilis. Nature of the assay: Antibacterial activity against Bacillus subtilis NCIM 2063 at 200 ug/disk after 24 hrs by agar disc-diffusion method. The format is functional. Conditions: NCIM 2063, 24 h, read-out: DIZ. In outline:
as §1

For assay [13], the system named is Klebsiella pneumoniae. Nature of the assay: Antibacterial activity against Klebsiella pneumoniae NCIM 2957 after 24 hrs by microdilution susceptibility method. The format is functional. Conditions: NCIM 2957, 24 h. A digest of the protocol: as §3
In general terms: Dilution methods test growth across graded concentrations, often in twofold steps.

The subject of assay [14] is Bacillus subtilis. The assay is described as follows: Antibacterial activity against Bacillus subtilis NCIM 2063 at 100 ug/disk after 24 hrs by agar disc-diffusion method. In kind it is functional. Conditions: NCIM 2063, 24 h, read-out: DIZ. In outline: as §1
The test system of assay [15] is Curvularia lunata. The assay is described as follows: Antifungal activity against Curvularia lunata NCIM 716 at 100 ug/disk after 48 hrs by agar disc-diffusion method. In kind it is functional. The conditions noted are these: NCIM 716, 48 h, read-out: DIZ. A digest of the protocol:
as §1

The test system of assay [16] is Proteus vulgaris. Nature of the assay: Antibacterial activity against Proteus vulgaris NCIM 2027 at 200 ug/disk after 24 hrs by agar disc-diffusion method. The conditions noted are these: NCIM 2027, 24 h, read-out: DIZ. The format is functional. A digest of the protocol:
as §1

The subject of assay [17] is Staphylococcus aureus. The assay is described as follows: Antibacterial activity against Staphylococcus aureus NCIM 5021 at 100 ug/disk after 24 hrs by agar disc-diffusion method. Conditions: NCIM 5021, 24 h, read-out: DIZ. The format is functional. A digest of the protocol:
as §1

Assay [18] has as its system Bacillus subtilis. Nature of the assay: Antibacterial activity against Bacillus subtilis NCIM 2063 after 24 hrs by microdilution susceptibility method. In kind it is functional. The conditions noted are these: NCIM 2063, 24 h. A digest of the protocol: as §3
Assay [19] has as its system Klebsiella pneumoniae. The assay is described as follows: Antibacterial activity against Klebsiella pneumoniae NCIM 2957 at 200 ug/disk after 24 hrs by agar disc-diffusion method. Conditions: NCIM 2957, 24 h, read-out: DIZ. In kind it is functional. In outline:
as §1

The test system of assay [20] is Staphylococcus aureus. The assay is described as follows: Antibacterial activity against Staphylococcus aureus NCIM 5021 after 24 hrs by microdilution susceptibility method. The format is functional. Conditions: NCIM 5021, 24 h. In outline: as §3
Assay [21] relates to Fusarium solani. Nature of the assay: Antifungal activity against Fusarium solani NCIM 1330 after 48 hrs by microdilution susceptibility method. The format is functional. Conditions: NCIM 1330, 48 h. A digest of the protocol:
as §3

Assay [22] relates to Aspergillus niger. Nature of the assay: Antifungal activity against Aspergillus niger NCIM 596 after 48 hrs by microdilution susceptibility method. In kind it is functional. The conditions noted are these: NCIM 596, 48 h. A digest of the protocol:
as §3

The subject of assay [23] is Staphylococcus aureus. The assay is described as follows: Antibacterial activity against Staphylococcus aureus NCIM 5021 at 200 ug/disk after 24 hrs by agar disc-diffusion method. The format is functional. The conditions noted are these: NCIM 5021, 24 h, read-out: DIZ. In outline: as §1
In assay [24] the test system is Curvularia lunata. Nature of the assay: Antifungal activity against Curvularia lunata NCIM 716 at 200 ug/disk after 48 hrs by agar disc-diffusion method. The format is functional. The conditions noted are these: NCIM 716, 48 h, read-out: DIZ. In outline: as §1

The structures appear in SMILES notation. ≈ marks a conversion by molar mass, not a printed value. Calls of active or inactive are those of the source. No cut-off for these calls is given here.

For the compound `Nn1c(CS(=O)(=O)Cc2ccc(Cl)cc2)nnc1-c1ccccc1Cl`, the zone of inhibition at 100 µg/disc in the assay on Klebsiella pneumoniae [1] is 33 mm; with Proteus vulgaris [5], 31 mm; with Aspergillus niger [8], 22 mm; with Fusarium solani [9], 29 mm; in the assay on Bacillus subtilis [14] it was 37 mm; in the assay with Curvularia lunata [15], 27 mm. The zone of inhibition at 100 µg/disc in the assay with Staphylococcus aureus [17] stood at 32 mm. The result in the assay with A549 [2] was Active. For the same compound, the zone of inhibition at 200 µg/disc was 24 mm in the assay with Aspergillus niger [3]; 32 mm in the assay on Fusarium solani [4]; 39 mm in the assay on Bacillus subtilis [12]; 34 mm in the assay with Proteus vulgaris [16]; 36 mm in the assay with Klebsiella pneumoniae [19]; 37 mm in the assay with Staphylococcus aureus [23]. In the assay with Curvularia lunata [24], the zone of inhibition at 200 µg/disc came to 31 mm. The Activity in the assay with A549 [6] and in the assay on A549 [7] was 50% each time. For the same compound, the minimum inhibitory concentration (MIC) with Proteus vulgaris [10] was determined as 100 µg/mL (≈ 252 µM); against Curvularia lunata [11], 50 µg/mL (≈ 126 µM); in the assay with Klebsiella pneumoniae [13], 50 µg/mL (≈ 126 µM); in the assay on Bacillus subtilis [18], 25 µg/mL (≈ 62.9 µM); in the assay with Staphylococcus aureus [20], 25 µg/mL (≈ 62.9 µM); with Fusarium solani [21] it was 100 µg/mL (≈ 252 µM). The compound also came in with an MIC with Aspergillus niger [22] of 50 µg/mL (≈ 126 µM).
